Experimental data: ChEMBL document CHEMBL3616432, “(+)-Dehydroabietylamine derivatives target triple-negative breast cancer” (Eur J Med Chem, 2015)
The source made the active and inactive calls. The calls are words filed in the database; no cut-off is given here.

Tests used:
[1] = Half life in mouse microsomes; assay type: ADME, Microsome
MDA-MB-231 [2] = assay: Induction of apoptosis in human triple-negative MDA-MB-231 cells assessed as increase in cleaved caspase-3 level after 6 to 12 hrs by western blot analysis; assay type: functional, cell-based
MDA-MB-231 [3] = assay: Induction of apoptosis in human triple-negative MDA-MB-231 cells assessed as cell shrinkage at 16 uM after 6 to 48 hrs by microscopic analysis; assay type: functional, cell-based
MDA-MB-231 [4] = assay: Induction of apoptosis in human triple-negative MDA-MB-231 cells assessed as increase in cleaved PARP level by western blot analysis; assay type: functional, cell-based; conditions: TDE = time-dependent effect
MDA-MB-231 [5] = assay: Induction of apoptosis in human triple-negative MDA-MB-231 cells assessed as cell death at 16 uM after 6 to 48 hrs by microscopic analysis; assay type: functional, cell-based
[6] = Permeability of the compound at pH 7.4 by PAMPA assay; assay type: physicochemical; conditions: read-out: permeability
MDA-MB-231 [7] = assay: Induction of apoptosis in human triple-negative MDA-MB-231 cells assessed as increase in DR5 level after 12 hrs by western blot analysis; assay type: functional, cell-based
[8] = Apparent permeability from basolateral to apical side in human Caco2 cells; assay type: ADME, cell-based; conditions: Caco-2
MDA-MB-231 [9] = assay: Antiproliferative activity against human triple-negative MDA-MB-231 cells at 9 uM after 72 hrs by CellTiter-Glo assay; assay type: functional, cell-based
MDA-MB-231 [10] = assay: Induction of apoptosis in human triple-negative MDA-MB-231 cells assessed as viable cells after 12 hrs by Annexin V-FITC/propidium iodide staining-based flow cytometry (reference value: 93.1%); assay type: functional
MDA-MB-231 [11] = assay: Induction of apoptosis in human triple-negative MDA-MB-231 cells assessed as decrease in caspase-7 level after 6 to 12 hrs by western blot analysis; assay type: functional, cell-based
MDA-MB-231 [12] = assay: Induction of apoptosis in human triple-negative MDA-MB-231 cells assessed as early apoptotic cells after 12 hrs by Annexin V-FITC/propidium iodide staining-based flow cytometry (reference value: 3.1%); assay type: functional
MCF7 = assay: Antiproliferative activity against human ER-positive MCF7 cells after 72 hrs by CellTiter-Glo assay; assay type: functional, cell-based
[13] = Intrinsic clearance in mouse microsomes; assay type: ADME, Microsome
[14] = Efflux ratio of permeability from basolateral to apical side over apical to basolateral side in human Caco2 cells; assay type: ADME, cell-based; conditions: Caco-2
MDA-MB-231 [15] = assay: Induction of apoptosis in human triple-negative MDA-MB-231 cells assessed as increase in cleaved caspase-8 level after 6 to 12 hrs by western blot analysis; assay type: functional, cell-based
[16] = Plasma protein binding in mouse; assay type: ADME; conditions: read-out: PPB (converted)
MDA-MB-231 [17] = assay: Induction of apoptosis in human triple-negative MDA-MB-231 cells assessed as late apoptotic cells after 12 hrs by Annexin V-FITC/propidium iodide staining-based flow cytometry (reference value: 3.7%); assay type: functional
MDA-MB-231 [18] = assay: Induction of apoptosis in human triple-negative MDA-MB-231 cells assessed as cell detachment at 16 uM after 6 to 48 hrs by microscopic analysis; assay type: functional, cell-based
MDA-MB-231 [19] = assay: Induction of DNA fragmentation in human triple-negative MDA-MB-231 cells at 8.5 uM by propidium iodide staining-based flow cytometry; assay type: functional, cell-based; conditions: TDE = time-dependent effect
[20] = Intrinsic clearance in human microsomes; assay type: ADME, Microsome
MDA-MB-231 [21] = assay: Antiproliferative activity against human triple-negative MDA-MB-231 cells after 72 hrs by CellTiter-Glo assay; assay type: functional, cell-based; conditions: MDA-MB-231, 72 h
[22] = Plasma protein binding in human; assay type: ADME, cell-free; conditions: read-out: PPB (converted)
[23] = Permeability of the compound at pH 7.4 assessed as drug retention by PAMPA assay; assay type: physicochemical
MDA-MB-231 [24] = assay: Cell cycle arrest in human triple-negative MDA-MB-231 cells assessed as accumulation at S phase at 8.5 uM after 12 hrs by propidium iodide staining-based flow cytometry (reference value: 31.23%); assay type: functional
MDA-MB-231 [25] = assay: Induction of apoptosis in human triple-negative MDA-MB-231 cells assessed as increase in cleaved caspase-9 level after 6 to 12 hrs by western blot analysis; assay type: functional, cell-based
MDA-MB-231 [26] = assay: Cell cycle arrest in human triple-negative MDA-MB-231 cells assessed as accumulation at G2/M phase at 8.5 uM after 12 hrs by propidium iodide staining-based flow cytometry (reference value: 20.40%); assay type: functional
[27] = Half life in human plasma; assay type: ADME, cell-free
Procedure, shortened: (§1)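 Compound stability incubated in human or mouse plasma; half-life determined, with known drugs as controls.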

[28] = Apparent permeability from apical to basolateral side in human Caco2 cells; assay type: ADME, cell-based; conditions: Caco-2
[29] = Half life in mouse plasma; assay type: ADME, cell-free; procedure, shortened: as §1
MDA-MB-231 [30] = assay: Induction of apoptosis in human triple-negative MDA-MB-231 cells assessed as necrotic cells after 12 hrs by Annexin V-FITC/propidium iodide staining-based flow cytometry (reference value: 0.1%); assay type: functional
MDA-MB-231 [31] = assay: Cell cycle arrest in human triple-negative MDA-MB-231 cells assessed as accumulation at G0/G1 phase at 8.5 uM after 12 hrs by propidium iodide staining-based flow cytometry (reference value: 48.36%); assay type: functional
[32] = Half life in human microsomes; assay type: ADME, Microsome

half-life [1]: 0.51 h | Papp [6]: 62.5 ×10⁻⁶ cm/s | Papp B→A [8]: 1.57 ×10⁻⁶ cm/s | CLint scaled [13]: 112 mL/min/kg | efflux ratio [14]: 0.8 | fraction unbound [16]: 0.007 | CLint scaled [20]: 22.3 mL/min/kg | EC50 (MDA-MB-231 [21]): 9 µM | fraction unbound [22]: 0.052 | permeability [23]: 60.4% | half-life [27]: 6.76 h | Papp A→B [28]: 1.96 ×10⁻⁶ cm/s | half-life [29]: 37.7 h | half-life [32]: 0.93 h
SMILES: CC(C)c1ccc2c(c1)CC[C@H]1[C@](C)(CNS(=O)(=O)c3c(F)c(F)c(F)c(F)c3F)CCC[C@]21C
Activity (MDA-MB-231 [2]): Active | Activity (MDA-MB-231 [3]): Active | Activity (MDA-MB-231 [4]): tde | Activity (MDA-MB-231 [5]): Active | Activity (MDA-MB-231 [7]): Active | Activity (MDA-MB-231 [9]): Active | Activity (MDA-MB-231 [10]): 61.5% | Activity (MDA-MB-231 [11]): Active | Activity (MDA-MB-231 [12]): 21.3% | Activity (MCF7): inactive | Activity (MDA-MB-231 [15]): Active | Activity (MDA-MB-231 [17]): 16.7% | Activity (MDA-MB-231 [18]): Active | Activity (MDA-MB-231 [19]): tde | Activity (MDA-MB-231 [24]): 20.37% | Activity (MDA-MB-231 [25]): Active | Activity (MDA-MB-231 [26]): 18.37% | Activity (MDA-MB-231 [30]): 0.5% | Activity (MDA-MB-231 [31]): 61.26%
